The results in this text go back to ChEMBL document CHEMBL1131270, “Fluorescent probes for adenosine receptors: synthesis and biology of N6-dansylaminoalkyl-substituted NECA derivatives” (Bioorg Med Chem Lett, 1998).

Bounds are passed on as bounds.

For one experiment, the target named is T1, Adenosine receptor A1 (Rattus norvegicus, UniProt P25099).
T1 sequence (P25099 whole entry): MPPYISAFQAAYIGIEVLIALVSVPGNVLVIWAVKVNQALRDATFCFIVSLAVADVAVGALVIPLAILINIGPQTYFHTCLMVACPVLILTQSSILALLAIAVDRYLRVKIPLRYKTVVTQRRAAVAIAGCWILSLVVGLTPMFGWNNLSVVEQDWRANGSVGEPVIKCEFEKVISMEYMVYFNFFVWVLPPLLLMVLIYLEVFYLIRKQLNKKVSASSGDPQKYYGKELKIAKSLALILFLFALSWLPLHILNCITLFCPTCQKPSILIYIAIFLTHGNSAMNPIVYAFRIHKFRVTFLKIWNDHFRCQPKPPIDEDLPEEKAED
In words: Binding affinity for adenosine A1 receptor of rat cerebral cortex membrane using [3H]CHA. The format is tissue-based. The gist of the method: (§1)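 Competition binding on rat membrane preparations: cerebral cortex for A1 with [3H]-CHA, striatum for A2 with [3H]-CGS 21680. Membrane preparation and assay followed an earlier published method. IC50 values were converted to Ki with the Cheng–Prusoff equation and reported as mean ± S.E. of three experiments.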

Another experiment has as its target Adenosine A2 receptor (Rattus norvegicus, UniProt P29276+P30543). In words: Binding affinity for adenosine A2 receptor of rat striatal membrane using [3H]CGS-21680. The gist of the method:
as §1

Another experiment concerns the target T2, Adenosine receptor A3 (Rattus norvegicus, UniProt P28647).
T2 sequence (P28647 whole entry): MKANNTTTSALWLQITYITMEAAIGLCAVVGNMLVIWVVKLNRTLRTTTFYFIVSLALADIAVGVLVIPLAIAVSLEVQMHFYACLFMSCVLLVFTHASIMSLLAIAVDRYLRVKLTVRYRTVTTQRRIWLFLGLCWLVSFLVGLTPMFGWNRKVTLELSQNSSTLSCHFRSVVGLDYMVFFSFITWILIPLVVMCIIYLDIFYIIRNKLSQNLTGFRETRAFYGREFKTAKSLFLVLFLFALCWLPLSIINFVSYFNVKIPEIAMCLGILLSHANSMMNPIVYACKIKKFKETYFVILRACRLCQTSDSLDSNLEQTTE
In words: Binding affinity for adenosine A3 receptor of rat testis membrane using [3H](R)-PIA. The gist of the method: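 Rat testis membranes were labelled with [3H]-(R)-PIA for A3 binding, with 150 nM DPCPX present to block A1 receptors. Membrane preparation and assay followed an earlier published method. IC50 values were converted to Ki by Cheng–Prusoff and reported as mean ± S.E. of three experiments.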

For orientation: Ki means the equilibrium dissociation constant of an inhibitor or competing ligand from its target. Read a low Ki as tighter binding. On to `CCNC(=O)[C@H]1OC(n2cnc3c(NCCCCCCCCNS(=O)(=O)c4cccc5c(N(C)C)cccc45)ncnc32)[C@H](O)[C@@H]1O` (stereo partly drawn), for which the inhibitory constant (Ki) at Adenosine receptor A1 is 0.111 µM; at Adenosine A2 receptor, > 10 µM; at Adenosine receptor A3, 0.252 µM.

Take `CCNC(=O)[C@H]1OC(n2cnc3c(NCCCCCCNS(=O)(=O)c4cccc5c(N(C)C)cccc45)ncnc32)[C@H](O)[C@@H]1O` (stereo partly drawn): the Ki was 0.027 µM on Adenosine receptor A1, 4.3 µM on Adenosine A2 receptor and 3.6 µM on Adenosine receptor A3.

Take `CCNC(=O)[C@H]1OC(n2cnc3c(NCCCCCCCCCCNS(=O)(=O)c4cccc5c(N(C)C)cccc45)ncnc32)[C@H](O)[C@@H]1O` (stereo partly drawn): the Ki is 0.234 µM at Adenosine receptor A1, > 10 µM at Adenosine A2 receptor and 1.1 µM on Adenosine receptor A3.

On to `CCNC(=O)[C@H]1OC(n2cnc3c(NCCCNS(=O)(=O)c4cccc5c(N(C)C)cccc45)ncnc32)[C@H](O)[C@@H]1O` (stereo partly drawn), for which the inhibition constant Ki came to 0.042 µM on Adenosine receptor A1, 4.3 µM on Adenosine A2 receptor and 1.8 µM at Adenosine receptor A3.

On to `CCNC(=O)[C@H]1OC(n2cnc3c(NCCCCNS(=O)(=O)c4cccc5c(N(C)C)cccc45)ncnc32)[C@H](O)[C@@H]1O` (stereo partly drawn), for which the values for the Ki on Adenosine receptor A1, at Adenosine A2 receptor and at Adenosine receptor A3 were 0.07 µM, 9.5 µM and 2 µM, respectively.

`CCNC(=O)[C@H]1OC(n2cnc3c(NCCCCCCCCCCCCNS(=O)(=O)c4cccc5c(N(C)C)cccc45)ncnc32)[C@H](O)[C@@H]1O` (stereo partly drawn): the inhibition constant (Ki) at Adenosine receptor A1 is 3.4 µM; on Adenosine A2 receptor it was > 10 µM; on Adenosine receptor A3, 2.5 µM.
